Source: PubChem BioAssay AID588455 (Southern Research Specialized Biocontainment Screening …, 2011)

Tested on: HEp-2 RSV Long CPE inhibition, luminescence viability
Assay: antiviral activity against respiratory syncytial virus – cell-based, synthesized compounds, set 13, dose response (AID 588455)
Method in brief: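 Detection: luminescence-based measurement of viral cytopathic effect. Material: HEp-2 human cells infected with RSV strain Long. Schedule: 6 days of virus and compound exposure at 37 °C. Read-out basis: % CPE inhibition and IC50 (4-parameter fit, 0–100 fixed). Reagent: RSV strain Long virus at MOI 0.45.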

Row | SMILES | IC50
1 | COCCCNC(=O)c1ccc(Cn2c(=O)c3ccccc3n(Cc3ccc(Cl)cc3)c2=O)cc1 | 970 nM
2 | COCCCNC(=O)c1ccc(Cn2c(=O)c3ccccc3n(Cc3ccc([N+](=O)[O-])cc3)c2=O)cc1 | 480 nM
3 | COCCCNC(=O)c1ccc(Cn2c(=O)c3ccccc3n(Cc3ccc(Br)cc3)c2=O)cc1 | 480 nM
